Published values gathered from unrelated publications.
Compare with care: the assays were run in different laboratories.
Medium: Caco-2

C/N=c1\nc(-c2ccccc2)n(-c2ccccc2)s1
Papp A→B (20 µM, 95 min): 38.9 ×10⁻⁶ cm/s

C[C@]12C[C@@H](O)[C@H]3[C@@H](CC[C@]4(O)C[C@@H](O)C[C@@H](O)[C@]34CO)[C@@]1(O)CC[C@@H]2c1cn(Cc2ccccc2)nn1
Papp A→B (1 h, pH 6.5): 0.19 ×10⁻⁶ cm/s

COc1cc2c(c(OC)c1OC)-c1ccc(OC)c(=O)cc1[C@@H](NC(C)=O)CC2
Papp A→B: 0.2 ×10⁻⁶ cm/s

O=C(CCCN1CCC2(CC1)C(=O)NCN2c1ccccc1)N(CC1CCCCC1)c1ccccc1
Papp B→A: 6.8 ×10⁻⁶ cm/s

CC[C@@]1(O)C(=O)OCc2c1cc1n(c2=O)Cc2cc3ccccc3nc2-1
Papp A→B (100 µM, 105 min): 36 ×10⁻⁶ cm/s

C[C@H]1O[C@@H](O[C@H]2[C@@H](O)C[C@H](O[C@H]3[C@@H](O)C[C@H](O[C@H]4CC[C@@]5(C)[C@H](CC[C@@H]6[C@@H]5C[C@@H](O)[C@]5(C)[C@@H](C7=CC(=O)OC7)CC[C@]65O)C4)O[C@@H]3C)O[C@@H]2C)C[C@H](O)[C@@H]1O
Papp A→B (10 µM, 1 h, pH 7.4): 4.28 ×10⁻⁶ cm/s

N=c1c2c(-c3ccccc3)c(-c3ccccc3)n(Cc3ccccc3)c2ncn1[C@H]1CC[C@H](O)CC1
Papp A→B (3 µM, 2 h, pH 7.4): 0.2 ×10⁻⁶ cm/s

COc1ccc2c(c1)[C@]13CCCC[C@@H]1[C@H](C2)N(C)CC3
Papp A→B (10 µM, pH 6.5): 34.9 ×10⁻⁶ cm/s
